Calls of active or inactive are those of the source. The rule behind the calls is not given here.
Key:
AGS [1] = test: Induction of apoptosis in human AGS cells assessed as early apoptosis level at 150 ug/mL after 48 hrs by Annexin V-FITC apoptosis assay; format: functional, cell-based
Method in brief: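 AGS cells seeded at 40 × 10^4 per well and incubated 24 h at 37 °C under 5% CO2. Treated 24 and 48 h with test compound at 15 μg/mL, or cycloheximide at 150 μg/mL as positive control; untreated cells as negative control. Trypsinized, pelleted, then resuspended in binding buffer (0.1 M Hepes/NaOH, 1.4 M NaCl, 25 mM CaCl2). Stained with FITC-annexin V plus PI for 15 min, dark, room temperature. Flow cytometry within 1 h; early apoptosis counted as AV+/PI−.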

MDA-MB-231 = test: Cytotoxicity against human MDA-MB-231 cells after 48 hrs by MTT assay; format: functional, cell-based; conditions: MDA-MB-231, 48 h
Method in brief: (§1)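 Cells seeded at 1.0 × 10^4 to 3.5 × 10^4 per well and incubated 24 h at 37 °C under 5% CO2. Exposed to a range of compound concentrations for 48 h, washed, then given MTT for 2 h and lysed. Absorbance read at 560 nm 45 min after lysis; IC50 from probit analysis. Cycloheximide as positive control.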

NIH3T3 = test: Cytotoxicity against mouse NIH/3T3 cells after 48 hrs by MTT assay; format: functional, cell-based; conditions: NIH3T3, 48 h; method in brief: as §1
AGS [2] = test: Cytotoxicity against human AGS cells after 48 hrs by MTT assay; format: functional, cell-based; method in brief: as §1
MCF7 = test: Cytotoxicity against human MCF7 cells after 48 hrs by MTT assay; format: functional, cell-based; conditions: MCF7, 48 h; method in brief: as §1
HT-29 = test: Cytotoxicity against human HT-29 cells after 48 hrs by MTT assay; format: functional, cell-based; conditions: HT-29, 48 h; method in brief: as §1
AGS [3] = test: Induction of apoptosis in human AGS cells assessed as early apoptosis level at 15 ug/mL after 24 hrs by Annexin V-FITC apoptosis assay; format: functional
Method in brief: (§2)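 Cells plated at 40 × 10^4 per well, grown 24 h at 37 C in 5% CO2, then exposed to compound at 15 μg/mL for the stated time. Harvested by rapid trypsinisation, pelleted, resuspended in binding buffer (0.1 M Hepes/NaOH, 1.4 M NaCl, 25 mM CaCl2). Stained with FITC-annexin V and PI for 15 min, dark, room temperature. Flow cytometry within 1 h; early apoptosis scored as AV+/PI−. Untreated cells as negative control, cycloheximide 150 μg/mL as positive control.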

AGS [4] = test: Induction of apoptosis in human AGS cells assessed as early apoptosis level at 15 ug/mL after 48 hrs by Annexin V-FITC apoptosis assay; format: functional; method in brief: as §2

C[C@@H]1C[C@@H]([C@H](O)CC2CC(=O)NC(=O)C2)C(=O)[C@@H](C)C1 [CYCLOHEXIMIDE]
Activity (AGS [1]): Active
IC50 (MDA-MB-231): 1.2 µM
IC50 (NIH3T3): 1.1 µM
IC50 (AGS [2]): 3.6 µM
IC50 (MCF7): > 100 µM
IC50 (HT-29): 12.8 µM

Cc1cc2c(c(C)c1CCOS(=O)(=O)O)C(=O)[C@@H](C)[C@@H]2O
Activity (AGS [3]): 6.8%
IC50 (MDA-MB-231): > 100 µM
IC50 (NIH3T3): 46.8 µM
Activity (AGS [4]): 25.2%
IC50 (AGS [2]): 23.9 µM
IC50 (MCF7): 64.4 µM
IC50 (HT-29): 68.8 µM
